Laboratory results: ChEMBL document CHEMBL4406794, “N-(7-Cyano-6-(4-fluoro-3-(2-(3-(trifluoromethyl)phenyl)acetamido)phenoxy)benzo[d]thiazol-2-yl)cyclopropanecarboxamide (TAK-632) Analogues as Novel Necroptosis Inhibitors by Targeting Receptor-Interacting Protein Kinase 3 (RIPK3): Synthesis, Structure-Activity Relationships, and in Vivo Efficacy” (J Med Chem, 2019)
Activity calls are given as the source filed them. The rule behind the calls is not given here.

Assays:
[1] = target: T1, Receptor-interacting serine/threonine-protein kinase 1 (Homo sapiens, UniProt Q13546); test: Binding affinity to wild-type human partial length RIPK1 (M1 to K305 residues) expressed in bacterial expression system after 1 hr by quantitative PCR based KINOMEscan assay
T1 sequence (Q13546 whole entry): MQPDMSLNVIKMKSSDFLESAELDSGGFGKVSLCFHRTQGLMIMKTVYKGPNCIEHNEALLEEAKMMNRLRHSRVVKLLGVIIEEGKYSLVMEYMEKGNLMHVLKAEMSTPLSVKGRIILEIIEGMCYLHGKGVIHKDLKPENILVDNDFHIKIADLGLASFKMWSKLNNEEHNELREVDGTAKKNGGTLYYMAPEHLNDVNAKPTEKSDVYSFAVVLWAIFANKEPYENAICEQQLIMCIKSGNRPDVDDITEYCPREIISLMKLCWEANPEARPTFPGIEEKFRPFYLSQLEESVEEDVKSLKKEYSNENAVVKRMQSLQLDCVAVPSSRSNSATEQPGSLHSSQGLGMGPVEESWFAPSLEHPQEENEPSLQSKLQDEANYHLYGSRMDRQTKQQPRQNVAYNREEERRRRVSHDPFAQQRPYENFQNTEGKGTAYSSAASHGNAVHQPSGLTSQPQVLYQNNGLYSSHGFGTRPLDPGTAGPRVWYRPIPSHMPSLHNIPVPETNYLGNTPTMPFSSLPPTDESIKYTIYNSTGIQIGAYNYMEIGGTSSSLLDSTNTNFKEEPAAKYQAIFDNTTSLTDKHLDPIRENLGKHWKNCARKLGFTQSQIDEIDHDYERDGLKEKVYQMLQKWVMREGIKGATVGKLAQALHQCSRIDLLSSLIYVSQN
In short: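 KINOMEscan competition binding. Bound kinase eluted with 0.5 μM nonbiotinylated ligand for 30 min and quantified by qPCR. Duplicates averaged.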

[2] = Cytotoxicity against human HT-29 cells measured after 12 hrs by CellTiter-Glo Luminescent assay; assay type: cell-based
[3] = test system: Serine/threonine-protein kinase B-raf (Homo sapiens), P15056 [V600E]; test: Inhibition of human partial length BRAF V600E mutant (S429 to E741 residues) expressed in mammalian expression system assessed as enzyme remaining activity at 1000 nM by Kinomescan method relative to control
Serine/threonine-protein kinase B-raf (Homo sapiens), P15056 [V600E], sequence (P15056 whole entry V600E, the tested form may be a part): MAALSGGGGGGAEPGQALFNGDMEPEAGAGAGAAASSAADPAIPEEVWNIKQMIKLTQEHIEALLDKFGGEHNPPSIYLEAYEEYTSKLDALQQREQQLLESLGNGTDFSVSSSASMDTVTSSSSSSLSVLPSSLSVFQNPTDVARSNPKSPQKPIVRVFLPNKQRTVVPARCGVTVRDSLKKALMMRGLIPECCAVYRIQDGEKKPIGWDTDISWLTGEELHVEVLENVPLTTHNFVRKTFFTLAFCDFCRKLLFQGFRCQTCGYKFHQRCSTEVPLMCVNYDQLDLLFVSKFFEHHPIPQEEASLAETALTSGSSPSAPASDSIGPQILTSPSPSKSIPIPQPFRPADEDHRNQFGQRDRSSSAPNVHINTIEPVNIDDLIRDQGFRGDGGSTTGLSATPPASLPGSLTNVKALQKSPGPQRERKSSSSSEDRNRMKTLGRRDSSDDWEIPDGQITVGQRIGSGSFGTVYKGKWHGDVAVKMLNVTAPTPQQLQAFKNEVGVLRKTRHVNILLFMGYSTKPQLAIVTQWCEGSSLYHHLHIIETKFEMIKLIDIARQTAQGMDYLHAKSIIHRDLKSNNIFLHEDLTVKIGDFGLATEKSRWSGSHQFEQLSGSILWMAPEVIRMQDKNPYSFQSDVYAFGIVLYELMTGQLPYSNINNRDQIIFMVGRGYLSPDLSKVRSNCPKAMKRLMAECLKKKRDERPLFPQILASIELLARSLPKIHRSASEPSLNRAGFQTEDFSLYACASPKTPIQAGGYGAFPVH

[4] = target: Fibroblast growth factor receptor 2 (Homo sapiens) (UniProt P21802); test: Inhibition of wild-type human partial length FGFR2 (D457 to E769 residues) expressed in bacterial expression system assessed as enzyme remaining activity at 1000 nM by Kinomescan method relative to control
[5] = target: RAF proto-oncogene serine/threonine-protein kinase (Homo sapiens) (UniProt P04049); test: Inhibition of wild-type human partial length RAF1 (I330 to T640 residues) expressed in bacterial expression system assessed as enzyme remaining activity at 1000 nM by Kinomescan method relative to control
RAF proto-oncogene serine/threonine-protein kinase (Homo sapiens), sequence (P04049 whole entry, the tested form may be a part): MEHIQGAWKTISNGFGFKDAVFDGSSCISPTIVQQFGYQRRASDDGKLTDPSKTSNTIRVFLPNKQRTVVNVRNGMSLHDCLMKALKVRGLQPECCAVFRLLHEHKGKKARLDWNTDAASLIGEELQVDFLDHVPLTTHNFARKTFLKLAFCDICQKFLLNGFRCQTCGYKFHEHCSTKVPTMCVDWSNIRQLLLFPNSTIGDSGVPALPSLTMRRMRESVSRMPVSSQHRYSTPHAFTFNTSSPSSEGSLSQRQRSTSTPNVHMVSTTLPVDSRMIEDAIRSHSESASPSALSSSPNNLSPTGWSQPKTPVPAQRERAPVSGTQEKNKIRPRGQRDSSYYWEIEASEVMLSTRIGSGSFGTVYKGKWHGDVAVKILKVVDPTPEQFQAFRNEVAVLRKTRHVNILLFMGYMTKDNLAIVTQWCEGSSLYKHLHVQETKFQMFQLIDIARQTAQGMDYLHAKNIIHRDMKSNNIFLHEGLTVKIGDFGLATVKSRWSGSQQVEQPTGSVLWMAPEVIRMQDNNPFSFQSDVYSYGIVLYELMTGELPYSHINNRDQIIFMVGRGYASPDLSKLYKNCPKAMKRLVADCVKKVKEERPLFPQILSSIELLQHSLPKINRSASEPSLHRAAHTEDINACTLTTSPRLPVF

[6] = target: Cyclin-dependent kinase 7 (Homo sapiens) (UniProt P50613); test: Inhibition of wild-type human full length CDK7 (M1 to L344 residues) expressed in mammalian expression system assessed as enzyme remaining activity at 1000 nM by Kinomescan method relative to control
Cyclin-dependent kinase 7 (Homo sapiens), sequence (P50613 whole entry, the tested form may be a part): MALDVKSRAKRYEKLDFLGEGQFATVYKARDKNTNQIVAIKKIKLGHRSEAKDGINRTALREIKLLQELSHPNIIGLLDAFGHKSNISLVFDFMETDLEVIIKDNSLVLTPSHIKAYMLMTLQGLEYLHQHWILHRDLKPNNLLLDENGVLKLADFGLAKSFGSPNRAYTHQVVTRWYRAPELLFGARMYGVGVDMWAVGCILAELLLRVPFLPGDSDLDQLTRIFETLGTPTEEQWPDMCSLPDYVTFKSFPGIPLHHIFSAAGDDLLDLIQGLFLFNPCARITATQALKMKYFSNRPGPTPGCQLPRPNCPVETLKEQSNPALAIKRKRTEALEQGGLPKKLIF

[7] = target: Glycogen synthase kinase-3 beta (Homo sapiens) (UniProt P49841); test: Inhibition of wild-type human full length GSK3B (M1 to T433 residues) expressed in mammalian expression system assessed as enzyme remaining activity at 1000 nM by Kinomescan method relative to control
Glycogen synthase kinase-3 beta (Homo sapiens), sequence (P49841 whole entry, looked up, the tested form may be a part): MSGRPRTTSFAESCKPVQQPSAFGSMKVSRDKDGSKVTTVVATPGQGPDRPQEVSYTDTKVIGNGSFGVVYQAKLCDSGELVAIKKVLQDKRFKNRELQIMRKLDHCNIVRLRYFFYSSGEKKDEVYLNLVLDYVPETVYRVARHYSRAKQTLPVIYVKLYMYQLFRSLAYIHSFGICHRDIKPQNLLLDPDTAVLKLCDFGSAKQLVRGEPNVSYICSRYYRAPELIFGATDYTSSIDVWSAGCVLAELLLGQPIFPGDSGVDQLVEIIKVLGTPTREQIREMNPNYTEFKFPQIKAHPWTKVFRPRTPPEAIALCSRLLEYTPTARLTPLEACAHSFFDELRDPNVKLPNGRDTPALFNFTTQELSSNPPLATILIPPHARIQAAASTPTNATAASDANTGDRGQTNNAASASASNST

[8] = target: Mitogen-activated protein kinase kinase kinase 4 (Homo sapiens) (UniProt Q9Y6R4); test: Inhibition of wild-type human partial length MAP3K4 (G1319 to E1608 residues) expressed in bacterial expression system assessed as enzyme remaining activity at 1000 nM by Kinomescan method relative to control
[9] = target: Dual specificity mitogen-activated protein kinase kinase 1 (Homo sapiens) (UniProt Q02750); test: Inhibition of wild-type human full length MEK1 (M1 to V393 residues) expressed in mammalian expression system assessed as enzyme remaining activity at 1000 nM by Kinomescan method relative to control
Dual specificity mitogen-activated protein kinase kinase 1 (Homo sapiens), sequence (Q02750 whole entry, the tested form may be a part): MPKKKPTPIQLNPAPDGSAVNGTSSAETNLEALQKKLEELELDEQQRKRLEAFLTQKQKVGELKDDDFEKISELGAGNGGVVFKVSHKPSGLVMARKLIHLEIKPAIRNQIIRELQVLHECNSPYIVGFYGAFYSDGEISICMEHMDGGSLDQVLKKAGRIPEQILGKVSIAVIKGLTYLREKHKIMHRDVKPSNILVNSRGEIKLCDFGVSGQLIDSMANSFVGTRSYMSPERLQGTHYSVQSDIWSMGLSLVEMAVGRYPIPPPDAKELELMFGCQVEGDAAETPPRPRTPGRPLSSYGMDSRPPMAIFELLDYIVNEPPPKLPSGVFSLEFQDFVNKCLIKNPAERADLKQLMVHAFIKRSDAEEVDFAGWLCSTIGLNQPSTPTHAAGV

[10] = target: Mitogen-activated protein kinase 14 (Homo sapiens) (UniProt Q16539); test: Inhibition of wild-type human full length p38-alpha (M1 to S360 residues) expressed in bacterial expression system assessed as enzyme remaining activity at 1000 nM by Kinomescan method relative to control
Mitogen-activated protein kinase 14 (Homo sapiens), sequence (Q16539 whole entry, the tested form may be a part): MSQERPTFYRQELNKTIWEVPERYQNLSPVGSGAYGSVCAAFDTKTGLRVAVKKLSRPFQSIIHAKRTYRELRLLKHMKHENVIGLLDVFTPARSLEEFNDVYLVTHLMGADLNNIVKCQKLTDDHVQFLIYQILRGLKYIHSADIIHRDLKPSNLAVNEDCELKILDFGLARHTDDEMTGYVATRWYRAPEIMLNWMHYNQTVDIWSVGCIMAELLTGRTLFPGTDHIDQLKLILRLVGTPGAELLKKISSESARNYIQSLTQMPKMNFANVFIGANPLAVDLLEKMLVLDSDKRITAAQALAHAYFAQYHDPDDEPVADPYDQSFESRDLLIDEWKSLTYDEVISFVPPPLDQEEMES

[11] = target: Platelet-derived growth factor receptor beta (Homo sapiens) (UniProt P09619); test: Inhibition of wild-type human partial length PDGFRB (V582 to Y1009 residues) expressed in bacterial expression system assessed as enzyme remaining activity at 1000 nM by Kinomescan method relative to control
Platelet-derived growth factor receptor beta (Homo sapiens), sequence (P09619 whole entry, the tested form may be a part): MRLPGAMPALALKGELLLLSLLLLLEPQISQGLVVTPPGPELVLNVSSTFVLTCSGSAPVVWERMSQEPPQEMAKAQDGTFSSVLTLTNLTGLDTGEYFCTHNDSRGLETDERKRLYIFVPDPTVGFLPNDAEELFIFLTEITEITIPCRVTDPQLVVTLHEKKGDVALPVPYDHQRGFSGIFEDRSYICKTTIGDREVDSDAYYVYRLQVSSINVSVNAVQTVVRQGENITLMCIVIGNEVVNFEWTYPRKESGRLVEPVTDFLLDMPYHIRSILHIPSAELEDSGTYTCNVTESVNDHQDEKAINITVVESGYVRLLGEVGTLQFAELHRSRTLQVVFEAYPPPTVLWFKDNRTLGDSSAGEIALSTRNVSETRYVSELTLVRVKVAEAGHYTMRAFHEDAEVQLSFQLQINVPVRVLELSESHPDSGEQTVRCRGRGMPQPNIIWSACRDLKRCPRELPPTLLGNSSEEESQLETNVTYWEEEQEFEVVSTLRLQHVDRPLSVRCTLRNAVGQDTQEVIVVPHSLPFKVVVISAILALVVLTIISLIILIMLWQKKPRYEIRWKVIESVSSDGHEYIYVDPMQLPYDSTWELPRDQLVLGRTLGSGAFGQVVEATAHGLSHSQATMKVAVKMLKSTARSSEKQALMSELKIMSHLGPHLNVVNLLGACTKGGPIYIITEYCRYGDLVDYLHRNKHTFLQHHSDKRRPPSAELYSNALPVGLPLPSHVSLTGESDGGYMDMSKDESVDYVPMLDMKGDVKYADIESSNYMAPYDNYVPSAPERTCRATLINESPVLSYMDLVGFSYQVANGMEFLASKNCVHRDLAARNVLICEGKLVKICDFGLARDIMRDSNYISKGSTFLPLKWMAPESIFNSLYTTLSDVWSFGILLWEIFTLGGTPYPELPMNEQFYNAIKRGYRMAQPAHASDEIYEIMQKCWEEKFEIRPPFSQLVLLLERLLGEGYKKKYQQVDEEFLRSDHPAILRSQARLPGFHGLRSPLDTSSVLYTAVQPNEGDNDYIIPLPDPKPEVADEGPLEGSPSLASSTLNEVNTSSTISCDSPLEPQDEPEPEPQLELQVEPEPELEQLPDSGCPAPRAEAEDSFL

[12] = target: Proto-oncogene tyrosine-protein kinase Src (Homo sapiens) (UniProt P12931); test: Inhibition of wild-type human partial length SRC (L240 to L536 residues) expressed in bacterial expression system assessed as enzyme remaining activity at 1000 nM by Kinomescan method relative to control
Proto-oncogene tyrosine-protein kinase Src (Homo sapiens), sequence (P12931 2-536 limits assumed): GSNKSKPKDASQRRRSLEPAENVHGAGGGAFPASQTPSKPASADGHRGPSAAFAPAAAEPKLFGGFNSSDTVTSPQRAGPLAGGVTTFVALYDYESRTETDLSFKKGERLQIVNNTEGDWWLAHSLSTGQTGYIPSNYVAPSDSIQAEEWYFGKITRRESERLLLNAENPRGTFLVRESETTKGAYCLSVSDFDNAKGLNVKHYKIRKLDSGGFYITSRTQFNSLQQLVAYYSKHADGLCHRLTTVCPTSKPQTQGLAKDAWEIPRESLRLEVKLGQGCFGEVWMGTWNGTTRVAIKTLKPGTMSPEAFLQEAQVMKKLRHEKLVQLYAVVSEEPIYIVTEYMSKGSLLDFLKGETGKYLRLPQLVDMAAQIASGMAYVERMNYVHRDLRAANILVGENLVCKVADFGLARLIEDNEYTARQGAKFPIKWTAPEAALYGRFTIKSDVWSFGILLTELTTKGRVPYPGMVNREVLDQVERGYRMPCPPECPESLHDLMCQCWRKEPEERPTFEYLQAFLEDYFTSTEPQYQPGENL

[13] = test system: L929; test: Cytoprotection against TNFalpha/Z-VAD-fmk-induced necroptosis in mouse L929 cells at 0.01 to 1 uM treated prior to TNFalpha/Z-VAD-fmk stimulation and measured after 4 hrs by cell-Titer Glo luminescent cell viability assay; assay type: functional, cell-based
In short: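 Mouse L929 cells (DMEM, 10% FBS) pretreated with compound at the indicated concentrations, then given mouse TNF-α 20 ng/mL and z-VAD-fmk 20 μM for 4 h. Viability read by CellTiter-Glo luminescence.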

[14] = test system: Mus musculus; test: Protection against TNFalpha/Z-VAD-fmk-induced C57BL/6J mouse model of systemic inflammatory response syndrome assessed as increase in mouse survial at 5 to 50 mg/kg, po administered via gavage 2 hrs prior to Z-VAD-fmk addition for 15 mins followed by TNFalpha stimulation for 1 hr and subsequent Z-VAD-fmk addition meaured up to 50 hrs post TNFalpha stimulation; assay type: functional, organism-based
In short: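 Female C57BL/6 mice, fasted overnight, n=10 per group. Compound given by oral gavage at 5, 25 or 50 mg/kg 2 h before TNF. z-VAD-fmk 180 µg i.p., then 15 min later mTNF-α 400 µg/kg i.v. in endotoxin-free PBS, then a further 70 µg z-VAD-fmk i.p. 1 h later. Body temperature and survival followed, compared with vehicle by one-way ANOVA.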

[15] = Clearance in Sprague-Dawley rat at 1 mg/kg, iv by LC-tandem mass spectrometry analysis; assay type: ADME, organism-based; conditions: in vivo
In short: (§1)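 Male Sprague-Dawley rats dosed once i.v. at 1 mg/kg or intragastrically at 5 mg/kg. Compound dissolved in 5% DMSO, 10% Tween 80, 75% physiological saline at 0.2 and 1 mg/mL. Blood taken at several time points, plasma spun at 4 °C, stored at -80 °C, assayed by LC/MS/MS. Parameters from individual animals by noncompartmental analysis.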

[16] = Half-life in Sprague-Dawley rat at 5 mg/kg, po by LC-tandem mass spectrometry analysis; assay type: ADME, organism-based; conditions: in vivo; in short: as §1
[17] = AUC (0 to infinity) in Sprague-Dawley rat at 5 mg/kg, po by LC-tandem mass spectrometry analysis; assay type: ADME, organism-based; set-up: dose 5 mg/kg, time infinity, route oral; conditions: in vivo; in short: as §1
[18] = test system: HT-29; test: Effect on TNFalpha/smac mimetic-induced apoptosis in human HT-29 cells at 3 uM treated prior to TNFalpha/smac mimetic stimulation and measured after 20 hrs by cell-Titer Glo luminescent cell viability assay; conditions: ht-29, 20 h

`O=C(Nc1cccc(Br)c1)Nc1cc(Oc2ccc3nc(NC(=O)C4CC4)sc3c2)ccc1F` gave a Kd [1] of over 5 µM, a CC50 at 12 h [2] of over 50 µM and an Activity [3] of 1.8%. It also gave an Activity [4] of 22%, an Activity [5] of 13% and an Activity [6] of 81%. The Activity [7] was 100%, the Activity [8] was 100% and the Activity [9] was 100%. The Activity [10] was 23%, the Activity [11] was 0% and the Activity [12] was 0%. The Activity [13] was “Active”, the Activity [14] was “Active” and the clearance [15] was 0.156 L/h/kg. The half-life [16] was 15.2 h, the AUC(0-inf) [17] was 9.32 µg·h/mL and the Activity [18] was “Non-Toxic”.
